According to ChEMBL document CHEMBL1144046, “2-Methylene 19-nor-25-dehydro-1alpha-hydroxyvitamin D3 26,23-lactones: synthesis, biological activities and molecular basis of passive antagonism” (Bioorg Med Chem, 2008):

Key:
Vitamin D3 receptor [1] = molecular target: T1, Vitamin D3 receptor (Homo sapiens, UniProt P11473); test: Agonist activity at human VDR in HEK293 cells assessed as induction of transcriptional transactivation after 24 hrs by mouse osteopontin luciferase reporter gene assay; type: functional, cell-based
T1 sequence (P11473 whole entry): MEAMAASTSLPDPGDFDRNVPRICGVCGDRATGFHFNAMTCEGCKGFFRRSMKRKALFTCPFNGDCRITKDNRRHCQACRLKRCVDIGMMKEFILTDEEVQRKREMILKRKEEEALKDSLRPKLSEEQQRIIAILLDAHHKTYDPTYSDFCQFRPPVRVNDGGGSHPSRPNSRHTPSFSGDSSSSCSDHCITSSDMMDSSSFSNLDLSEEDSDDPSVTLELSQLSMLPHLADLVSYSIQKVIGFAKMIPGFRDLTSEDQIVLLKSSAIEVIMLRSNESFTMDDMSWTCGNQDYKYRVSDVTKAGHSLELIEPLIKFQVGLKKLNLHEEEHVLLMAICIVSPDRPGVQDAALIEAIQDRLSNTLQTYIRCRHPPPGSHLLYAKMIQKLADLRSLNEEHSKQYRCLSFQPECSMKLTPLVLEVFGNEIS

Vitamin D3 receptor [2] = molecular target: T1, Vitamin D3 receptor; test: Antagonist activity at human VDR in COS7 cells assessed as induction of transcriptional transactivation after 24 hrs by mouse osteopontin luciferase reporter gene assay; type: functional, cell-based, COS-7
Summary of the method: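 Cos7 cells grown in DMEM + 5% FBS, seeded 2 × 10⁴/well; after 24 h lipofected with hVDR expression plasmid, SPPx3-TK-Luc reporter and pRL-CMV control. After 4 h switched to 5% charcoal-treated FCS; next day ligand given with 10 nM 1,25-(OH)2D3 for 24 h. Dual luciferase normalized to internal control; IC50 from dose–response curves.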

Vitamin D3 receptor [3] = molecular target: T1, Vitamin D3 receptor; test: Agonist activity at human VDR in COS7 cells assessed as induction of transcriptional transactivation after 24 hrs by mouse osteopontin luciferase reporter gene assay; type: functional, cell-based, COS-7
Vitamin D3 receptor [4] = molecular target: T2, Vitamin D3 receptor (Rattus norvegicus, UniProt P13053); test: Displacement of [3H]1,25-(OH)2D3 from rat recombinant His-tagged VDR ligand-binding domain expressed in Escherichia coli BL21
T2 sequence (P13053 whole entry): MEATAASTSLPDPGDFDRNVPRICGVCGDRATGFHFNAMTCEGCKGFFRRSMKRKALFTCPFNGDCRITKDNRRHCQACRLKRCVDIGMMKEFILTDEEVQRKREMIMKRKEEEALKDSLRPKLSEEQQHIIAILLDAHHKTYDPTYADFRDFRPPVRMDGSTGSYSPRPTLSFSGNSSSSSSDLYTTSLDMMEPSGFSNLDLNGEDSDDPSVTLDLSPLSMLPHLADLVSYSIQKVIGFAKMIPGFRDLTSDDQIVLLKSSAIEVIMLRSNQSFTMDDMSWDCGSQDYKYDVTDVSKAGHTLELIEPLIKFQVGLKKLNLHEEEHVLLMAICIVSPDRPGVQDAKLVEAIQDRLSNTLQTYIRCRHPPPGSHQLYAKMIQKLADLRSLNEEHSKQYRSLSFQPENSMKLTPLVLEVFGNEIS
Summary of the method: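 Crude lysate of E. coli–expressed His-tagged rat VDR-LBD (aa 115–423), diluted 1000-fold in 50 mM Tris, 100 mM KCl, 5 mM DTT, 0.5% Chaps, pH 7.5, BSA 100 µg/mL. Ligand preincubated 1 h RT, then [3H]-1,25-(OH)2D3 (~5000 dpm) 18 h at 4 °C. Dextran-charcoal separation, scintillation counting; at least twice in duplicate; EC50 for 50% displacement.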

Vitamin D3 receptor [5] = molecular target: T1, Vitamin D3 receptor; test: Antagonist activity at human VDR in HEK293 cells assessed as induction of transcriptional transactivation after 24 hrs by mouse osteopontin luciferase reporter gene assay; type: functional, cell-based
Summary of the method: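 HEK293 cells in DMEM + 5% FBS with penicillin/streptomycin, 37 °C, 5% CO2; calcium phosphate cotransfection of hVDR expression plasmid and SPPx3-TK-Luc reporter. Compounds added 8 h later with 10 nM 1,25-(OH)2D3; harvest after 16–24 h. Luciferase normalized to β-galactosidase; triplicate; IC50 from dose–response curves.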

Row | SMILES | EC50 (Vitamin D3 receptor [1]) [µM] | IC50 (Vitamin D3 receptor [2]) [µM] | EC50 (Vitamin D3 receptor [3]) [µM] | EC50 (Vitamin D3 receptor [4]) [µM] | IC50 (Vitamin D3 receptor [5]) [µM]
1 | C=C1C[C@H](C[C@H](C)[C@H]2CC[C@H]3/C(=C/C=C4C[C@@H](O)C(=C)[C@H](O)C4)CCC[C@]23C)OC1=O | 0.015 | 0.1 | 0.01 | 0.005 | 
2 | C=C1C[C@@H](C[C@@H](C)[C@H]2CC[C@H]3/C(=C/C=C4C[C@@H](O)C(=C)[C@H](O)C4)CCC[C@]23C)OC1=O | 0.2 | 1 | 0.15 | 0.02 | 0.3
3 | C=C1C[C@H](C[C@@H](C)[C@H]2CC[C@H]3/C(=C/C=C4C[C@@H](O)C(=C)[C@H](O)C4)CCC[C@]23C)OC1=O | 0.001 |  | 0.025 | 0.0007 | 
4 | C=C1C[C@@H](C[C@H](C)[C@H]2CC[C@H]3/C(=C/C=C4C[C@@H](O)C(=C)[C@H](O)C4)CCC[C@]23C)OC1=O | 0.02 | 0.3 | 0.006 | 0.005 | 
